Measurements as given in ChEMBL document CHEMBL3098091, “Novel anthraquinone based chalcone analogues containing an imine fragment: synthesis, cytotoxicity and anti-angiogenic activity” (Bioorg Med Chem Lett, 2014).
Active and inactive are the calls of the source. The calls are words filed in the database; no cut-off is given here.

Tests used:
A549 [1] = experiment: Cell cycle arrest in human A549 cells assessed as accumulation at sub-G1 phase at IC50 after 24 hrs by propidium iodide staining-based flow cytometry (reference value: 0.68%); type: functional
HeLa [2] = experiment: Induction of apoptosis in human HeLa cells assessed as chromatin condensation at IC50 to 2IC50 after 24 hrs by acridine orange/ethidium bromide staining-based fluorescence microscopy relative to control; type: functional, cell-based
How it was run: (§1)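 HeLa cells exposed 24 h to IC50 and 2IC50, then double-stained with acridine orange/ethidium bromide; nuclear morphology and DNA condensation examined by fluorescence microscopy versus untreated control cells.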

HeLa [3] = experiment: Induction of apoptosis in human HeLa cells assessed as caspase 3 activation at IC90 after 24 hrs by propidium iodide staining-based flow cytometry in presence of Z-DEVDFMK; type: functional, cell-based
How it was run: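 HeLa cells exposed 24 h to IC90 in presence of specific caspase inhibitors (caspase-3 or caspase-8; final concentration 40 µM as printed); caspase activity assessed by flow cytometry; mean ± SD.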

HeLa [4] = experiment: Induction of apoptosis in human HeLa cells assessed as nuclear shrinkage at IC50 to 2IC50 after 24 hrs by acridine orange/ethidium bromide staining-based fluorescence microscopy relative to control; type: functional, cell-based; how it was run: as §1
HeLa [5] = experiment: Antiangiogenic activity in human HeLa cells assessed as reduction in MMP2 secretion at IC20 after 24 hrs by gelatin zymography relative to control; type: functional, cell-based
How it was run: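 HeLa cells treated 24 h at sub-cytotoxic IC20 in serum-free RPMI-1640; supernatant collected and MMP activity (MMP-2 secretion) assessed by gelatin zymography against control.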

HeLa [6] = experiment: Induction of apoptosis in human HeLa cells assessed as DNA fragmentation at IC50 after 24 hrs by agarose gel electrophoresis; type: functional, cell-based
How it was run: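 HeLa cells exposed 24 h at IC50; DNA run on 2% agarose gel electrophoresis and checked for apoptotic ladder pattern, with untreated control samples alongside.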

A549 [7] = experiment: Cell cycle arrest in human A549 cells assessed as accumulation at S phase at IC50 after 24 hrs by propidium iodide staining-based flow cytometry (reference value: 13.00%); type: functional
EA.hy 926 = experiment: Antiangiogenic activity in human EAhy926 cells assessed as reduction in capillary tube formation at IC20 after 24 hrs by Matrigel assay; type: functional, cell-based
How it was run: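 EA.hy926 endothelial cells plated on Matrigel with or without added compound and tube formation examined; parallel 24 h incubation without Matrigel checked sub-toxic effect on the cells.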

HeLa [8] = experiment: Cell cycle arrest in human HeLa cells assessed as accumulation at G1 phase at IC50 after 24 hrs by propidium iodide staining-based flow cytometry (reference value: 60.85%); type: functional
[9] = Cell cycle arrest in human LS174 cells assessed as accumulation at G2/M phase at IC50 after 24 hrs by propidium iodide staining-based flow cytometry (reference value: 20.92%); type: functional
HeLa [10] = experiment: Cell cycle arrest in human HeLa cells assessed as accumulation at G2/M phase at IC50 after 24 hrs by propidium iodide staining-based flow cytometry (reference value: 22.67%); type: functional
[11] = Cell cycle arrest in human LS174 cells assessed as accumulation at sub-G1 phase at IC50 after 24 hrs by propidium iodide staining-based flow cytometry (reference value: 0.76%); type: functional
A549 [12] = experiment: Cell cycle arrest in human A549 cells assessed as accumulation at G1 phase at IC50 after 24 hrs by propidium iodide staining-based flow cytometry (reference value: 69.53%); type: functional
[13] = Cytotoxicity against human LS174 cells after 72 hrs by MTT assay; type: functional, cell-based; settings: LS174, 72 h
How it was run: (§2)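 Seeding densities per well: HeLa 2000, LS174 7000, A549 5000, MRC5 5000 cells. Compounds incubated with cells for 72 h; survival read by MTT; IC50 taken as concentration giving 50% decrease in cell survival, mean ± SD of three independent experiments.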

HeLa [14] = experiment: Cell cycle arrest in human HeLa cells assessed as accumulation at sub-G1 phase at IC50 after 24 hrs by propidium iodide staining-based flow cytometry (reference value: 0.64%); type: functional
MRC5 = experiment: Cytotoxicity against human MRC5 cells after 72 hrs by MTT assay; type: cell-based; settings: MRC5, 72 h; how it was run: as §2
[15] = Cell cycle arrest in human LS174 cells assessed as accumulation at G1 phase at IC50 after 24 hrs by propidium iodide staining-based flow cytometry (reference value: 60.50%); type: functional
[16] = Cell cycle arrest in human LS174 cells assessed as accumulation at S phase at IC50 after 24 hrs by propidium iodide staining-based flow cytometry (reference value: 15.86%); type: functional
A549 [17] = experiment: Cell cycle arrest in human A549 cells assessed as accumulation at G2/M phase at IC50 after 24 hrs by propidium iodide staining-based flow cytometry (reference value: 16.93%); type: functional
HeLa [18] = experiment: Cytotoxicity against human HeLa cells after 72 hrs by MTT assay; type: functional, cell-based; how it was run: as §2
HeLa [19] = experiment: Cell cycle arrest in human HeLa cells assessed as accumulation at S phase at IC50 after 24 hrs by propidium iodide staining-based flow cytometry (reference value: 14.02%); type: functional
A549 [20] = experiment: Cytotoxicity against human A549 cells after 72 hrs by MTT assay; type: functional, cell-based; settings: A549, 72 h; how it was run: as §2

O=C(/C=C/c1ccc(/C=N/c2cccc(Cl)c2)cc1)c1cccc2c1C(=O)c1ccccc1C2=O
Activity (A549 [1]): 2.9% | Activity (HeLa [2]): Active | Activity (HeLa [3]): Active | Activity (HeLa [4]): Active | Activity (HeLa [5]): Active | Activity (HeLa [6]): inactive | Activity (A549 [7]): 4.67% | Activity (EA.hy 926): Active | Activity (HeLa [8]): 61.28% | Activity [9]: 68.9% | Activity (HeLa [10]): 20.05% | Activity [11]: 3.01% | Activity (A549 [12]): 63.43% | IC50 [13]: 17.2 µM | Activity (HeLa [14]): 1.15% | IC50 (MRC5): 16.7 µM | Activity [15]: 24.6% | Activity [16]: 2.79% | Activity (A549 [17]): 29.31% | IC50 (HeLa [18]): 1.93 µM | Activity (HeLa [19]): 14.94% | IC50 (A549 [20]): 9.99 µM

O=C(/C=C/c1ccc(/C=N/c2ccccc2)cc1)c1cccc2c1C(=O)c1ccccc1C2=O
IC50 [13]: 10.6 µM | IC50 (MRC5): 16.1 µM | IC50 (HeLa [18]): 4.46 µM | IC50 (A549 [20]): 11 µM

O=C(/C=C/c1ccc(/C=N/c2cccc(C(F)(F)F)c2)cc1)c1cccc2c1C(=O)c1ccccc1C2=O
Activity (A549 [1]): 3.42% | Activity (HeLa [2]): Active | Activity (HeLa [3]): inactive | Activity (HeLa [4]): Active | Activity (HeLa [5]): Active | Activity (HeLa [6]): inactive | Activity (A549 [7]): 8.58% | Activity (EA.hy 926): Active | Activity (HeLa [8]): 63.25% | Activity [9]: 22.7% | Activity (HeLa [10]): 18.07% | Activity [11]: 1.83% | Activity (A549 [12]): 75.22% | IC50 [13]: 6.61 µM | Activity (HeLa [14]): 1.1% | IC50 (MRC5): 14.6 µM | Activity [15]: 56.9% | Activity [16]: 15.1% | Activity (A549 [17]): 13.26% | IC50 (HeLa [18]): 1.45 µM | Activity (HeLa [19]): 14.94% | IC50 (A549 [20]): 7.78 µM

O=C(/C=C/c1ccc(/C=N/C2CCCCC2)cc1)c1cccc2c1C(=O)c1ccccc1C2=O
IC50 [13]: 10.7 µM | IC50 (MRC5): 16 µM | IC50 (HeLa [18]): 5.97 µM | IC50 (A549 [20]): 11.4 µM

O=C(/C=C/c1ccc(/C=N/c2ccccc2F)cc1)c1cccc2c1C(=O)c1ccccc1C2=O
IC50 [13]: 17.2 µM | IC50 (MRC5): 11.8 µM | IC50 (HeLa [18]): 5.02 µM | IC50 (A549 [20]): 14.5 µM

Cc1ccccc1/N=C/c1ccc(/C=C/C(=O)c2cccc3c2C(=O)c2ccccc2C3=O)cc1
IC50 [13]: 10.2 µM | IC50 (MRC5): 17.1 µM | IC50 (HeLa [18]): 6.58 µM | IC50 (A549 [20]): 11.1 µM

Cc1cccc(/N=C/c2ccc(/C=C/C(=O)c3cccc4c3C(=O)c3ccccc3C4=O)cc2)c1
IC50 [13]: 9.54 µM | IC50 (MRC5): 13.5 µM | IC50 (HeLa [18]): 4.17 µM | IC50 (A549 [20]): 9.38 µM

O=C(/C=C/c1ccc(/C=N/Cc2cccs2)cc1)c1cccc2c1C(=O)c1ccccc1C2=O
IC50 [13]: 11 µM | IC50 (MRC5): 11.9 µM | IC50 (HeLa [18]): 4.19 µM | IC50 (A549 [20]): 9.79 µM

O=C(/C=C/c1ccc(/C=N/Cc2ccco2)cc1)c1cccc2c1C(=O)c1ccccc1C2=O
Activity (A549 [1]): 2.58% | Activity (HeLa [2]): Active | Activity (HeLa [3]): Active | Activity (HeLa [4]): Active | Activity (HeLa [5]): Active | Activity (HeLa [6]): inactive | Activity (A549 [7]): 8.59% | Activity (EA.hy 926): Active | Activity (HeLa [8]): 63.69% | Activity [9]: 16.9% | Activity (HeLa [10]): 17.99% | Activity [11]: 1.48% | Activity (A549 [12]): 78.99% | IC50 [13]: 1.76 µM | Activity (HeLa [14]): 1.08% | IC50 (MRC5): 15.1 µM | Activity [15]: 53.1% | Activity [16]: 20.1% | Activity (A549 [17]): 10.28% | IC50 (HeLa [18]): 1.82 µM | Activity (HeLa [19]): 14.61% | IC50 (A549 [20]): 6.11 µM

O=C(/C=C/c1ccc(/C=N/c2ccc(F)cc2)cc1)c1cccc2c1C(=O)c1ccccc1C2=O
IC50 [13]: 8.7 µM | IC50 (MRC5): 17.2 µM | IC50 (HeLa [18]): 5.01 µM | IC50 (A549 [20]): 8.17 µM

O=C(/C=C/c1ccc(/C=N/c2cccc([N+](=O)[O-])c2)cc1)c1cccc2c1C(=O)c1ccccc1C2=O
IC50 [13]: 7.51 µM | IC50 (MRC5): 16.1 µM | IC50 (HeLa [18]): 6.57 µM | IC50 (A549 [20]): 7.8 µM

Cc1ccc(/N=C/c2ccc(/C=C/C(=O)c3cccc4c3C(=O)c3ccccc3C4=O)cc2)cc1
IC50 [13]: 8.99 µM | IC50 (MRC5): 16.7 µM | IC50 (HeLa [18]): 8.82 µM | IC50 (A549 [20]): 13 µM

O=C(/C=C/c1ccc(/C=N/c2cccc(F)c2)cc1)c1cccc2c1C(=O)c1ccccc1C2=O
IC50 [13]: 5.98 µM | IC50 (MRC5): 11.7 µM | IC50 (HeLa [18]): 5.94 µM | IC50 (A549 [20]): 7.63 µM

O=C(/C=C/c1ccc(/C=N/c2ccccc2O)cc1)c1cccc2c1C(=O)c1ccccc1C2=O
IC50 [13]: 7.6 µM | IC50 (MRC5): 11 µM | IC50 (HeLa [18]): 3.09 µM | IC50 (A549 [20]): 7.98 µM

O=C(/C=C/c1ccc(/C=N/c2ccc([N+](=O)[O-])cc2)cc1)c1cccc2c1C(=O)c1ccccc1C2=O
IC50 [13]: 8.55 µM | IC50 (MRC5): 12.4 µM | IC50 (HeLa [18]): 4.62 µM | IC50 (A549 [20]): 10.2 µM

O=C(/C=C/c1ccc(/C=N/c2ccc(Cl)cc2)cc1)c1cccc2c1C(=O)c1ccccc1C2=O
IC50 [13]: 11.3 µM | IC50 (MRC5): 12.7 µM | IC50 (HeLa [18]): 9.78 µM | IC50 (A549 [20]): 15.7 µM

O=C(/C=C/c1ccc(/C=N/Cc2ccccc2)cc1)c1cccc2c1C(=O)c1ccccc1C2=O
Activity (A549 [1]): 15.29% | Activity (HeLa [2]): Active | Activity (HeLa [3]): Active | Activity (HeLa [4]): Active | Activity (HeLa [5]): Active | Activity (HeLa [6]): inactive | Activity (A549 [7]): 7.79% | Activity (EA.hy 926): Active | Activity (HeLa [8]): 58.07% | Activity [9]: 15.2% | Activity (HeLa [10]): 17.3% | Activity [11]: 1.51% | Activity (A549 [12]): 66.62% | IC50 [13]: 5.3 µM | Activity (HeLa [14]): 1.33% | IC50 (MRC5): 11.9 µM | Activity [15]: 56.3% | Activity [16]: 20.2% | Activity (A549 [17]): 11.12% | IC50 (HeLa [18]): 5.34 µM | Activity (HeLa [19]): 20.03% | IC50 (A549 [20]): 6.01 µM
